Results published in article PMC7870562 (Bioorganic chemistry, 2020).

What was measured:
HaCaT = assay: MTT cytotoxicity / cell viability assay, HaCaT keratinocytes; format: cell-based; conditions: Homo sapiens, 48 h
How it was run: (§1)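 Cells in 5–10% FBS/DMEM were seeded at 5×10³ per well, refed at 24 h and grown to 70% confluence. They were treated for 48 h at 37°C, 5% CO2 with two-fold serial dilutions of test compound in DMSO (≤0.1%), […], in 8–10 repeats. After MTT, absorbance was read at 562 nm. Viability was expressed relative to DMSO controls and IC50 derived by nonlinear regression. Data are mean ± SD of ≥5 independent experiments in octuplicates.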

SK-Mel-28 cells = assay: MTT cytotoxicity / cell viability assay, SK-Mel-28; format: cell-based, human; conditions: for IC50: Homo sapiens, SK-MEL-28, 48 h; for selectivity index: IC50 melanocytes / IC50 SK-Mel-28
How it was run: as §1

CDK2/Cyclin E = CDK2/Cyclin E (Homo sapiens, UniProt P24941); assay: In vitro kinase activity assay; format: biochemical; conditions: 10-dose, three-fold serial dilution from 100 μM
How it was run: (§2)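 Kinase profiling was run at Reaction Biology. IC50 values came from 10-dose mode, three-fold serial dilutions starting at 100 μM. Reference inhibitors were co-assayed at 1 and 10 μM.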

Melanocyte = assay: MTT cytotoxicity / cell viability assay, normal melanocytes; format: cell-based; conditions: Homo sapiens, 48 h
How it was run: as §1

c-Kit = c-Kit (Homo sapiens, UniProt P10721); assay: In vitro kinase activity assay; format: biochemical
c-Kit, sequence (P10721 26-976): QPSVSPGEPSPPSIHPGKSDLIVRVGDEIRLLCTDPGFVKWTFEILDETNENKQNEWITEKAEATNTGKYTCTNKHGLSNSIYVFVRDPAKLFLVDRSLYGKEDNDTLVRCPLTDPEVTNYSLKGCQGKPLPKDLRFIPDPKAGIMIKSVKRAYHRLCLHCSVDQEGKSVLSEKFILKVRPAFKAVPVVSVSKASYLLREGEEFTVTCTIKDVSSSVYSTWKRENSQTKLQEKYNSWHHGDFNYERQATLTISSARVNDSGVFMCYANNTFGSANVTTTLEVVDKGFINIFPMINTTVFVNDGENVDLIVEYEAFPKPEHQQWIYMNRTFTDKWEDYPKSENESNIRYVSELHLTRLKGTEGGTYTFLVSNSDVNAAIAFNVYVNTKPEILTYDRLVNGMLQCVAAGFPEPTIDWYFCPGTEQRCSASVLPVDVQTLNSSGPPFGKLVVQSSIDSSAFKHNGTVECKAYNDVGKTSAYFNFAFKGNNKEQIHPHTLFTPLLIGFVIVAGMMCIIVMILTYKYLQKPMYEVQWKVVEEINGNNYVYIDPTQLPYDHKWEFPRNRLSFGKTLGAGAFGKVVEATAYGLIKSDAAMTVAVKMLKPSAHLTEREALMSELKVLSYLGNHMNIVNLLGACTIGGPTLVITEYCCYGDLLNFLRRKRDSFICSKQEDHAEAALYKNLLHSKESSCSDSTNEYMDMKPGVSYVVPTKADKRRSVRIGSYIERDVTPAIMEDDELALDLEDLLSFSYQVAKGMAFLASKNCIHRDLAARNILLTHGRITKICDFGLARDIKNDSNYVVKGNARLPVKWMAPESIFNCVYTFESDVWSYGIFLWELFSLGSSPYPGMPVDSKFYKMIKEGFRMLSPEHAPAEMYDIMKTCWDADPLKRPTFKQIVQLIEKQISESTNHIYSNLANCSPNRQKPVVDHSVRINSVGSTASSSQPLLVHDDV
How it was run: as §2

A375 cells [1] = assay: DAPI staining of apoptotic nuclei, A375; format: cell-based, human
How it was run: (§3)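 Equal numbers of cells were seeded in T-25 flasks and exposed to test compound at different concentrations for 36 h. Cells were PBS-washed, stained with DAPI in PBS and imaged by fluorescence microscopy at 10x and 1.6×10x. Apoptotic nuclei were scored by morphology and expressed as percentage of cells.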

A375 cells [2] = assay: MTT cytotoxicity / cell viability assay, A375; format: cell-based, human; conditions: for IC50: Homo sapiens, A-375, 48 h; for selectivity index: IC50 melanocytes / IC50 A375
How it was run: as §1

A431 cells [3] = assay: MTT cytotoxicity / cell viability assay, A431; format: cell-based, human; conditions: for IC50: Homo sapiens, A-431, 48 h; for selectivity index: IC50 HaCaT / IC50 A431
How it was run: as §1

A375 and A431 cells [4] = assay: Scratch wound healing assay; format: cell-based, human; conditions: A375 and A431, ½IC50, IC50, 2×IC50, 48 h; for inhibition of wound closure: vs untreated controls
How it was run: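 Confluent A375 or A431 monolayers in complete DMEM received two parallel scratches made with a 200-μL pipette tip, then were washed. Wells were treated at ½IC50, IC50 or 2×IC50 for 48 h. Wound area was measured by image analysis as a percentage of the initial cell-free area versus 0 h and 48 h controls. Data are mean ± SD of three independent experiments; one-way ANOVA with Dunn's test.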

UWBCC1 cells = assay: MTT cytotoxicity / cell viability assay, UWBCC1; format: cell-based, human; conditions: for IC50: Homo sapiens, 48 h; for selectivity index: IC50 HaCaT / IC50 UWBCC1
How it was run: as §1

CDK2/Cyclin A = CDK2/Cyclin A (Homo sapiens, UniProt P24941); assay: In vitro kinase activity assay; format: biochemical; conditions: 10-dose, three-fold serial dilution from 100 μM
How it was run: as §2

mTOR/FRAP1 = mTOR/FRAP1 (Homo sapiens, UniProt P42345); assay: In vitro kinase activity assay; format: biochemical; conditions: for IC50: mTOR/FRAP1 IC50, 10-dose, three-fold serial dilution from 100 μM
How it was run: as §2

A431 cells [5] = assay: DAPI staining of apoptotic nuclei, A431; format: cell-based, human
How it was run: as §3

A375 and A431 cells [6] = assay: Colony formation assay; format: cell-based, human; conditions: A375 and A431, ½IC50, IC50, 2×IC50, concentration-dependent
How it was run: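 DMSO ≤0.1% v/v was the vehicle control. Cells were trypsinized and ~1000 reseeded per 10-cm2 plate, then grown 10–14 days drug-free at 37°C, 5% CO2, with medium renewed every 2–3 days. Colonies were stained with 0.5% Gentian violet in ~64% methanol/4% paraformaldehyde. Results are percent of control, mean ± SD of three independent experiments.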

A375 and A431 cells [7] = assay: Western blot analysis of apoptosis, cell cycle and c-Kit markers; format: cell-based, human; conditions: A375 and A431, IC50 and 2×IC50, 48 h
How it was run: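 Cells were plated at 3×10⁵ overnight and treated at 0, IC50 or 2×IC50 (<0.1% DMSO) for 48 h. Lysates were made in ice-cold RIPA with protease/phosphatase inhibitors and PMSF (15 min), then run on SDS-PAGE. Blots were probed with primary antibodies at 1:250–1:1000 and HRP secondary at 1:2000. Bands were normalized to β-actin, GAPDH or Rab11 and given as % expression; three independent experiments, one-way ANOVA with Dunn's test.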

[8] = A375, treated 36 hours at ½IC50
[9] = A431, treated 36 hours at ½IC50

| IC50 (CDK2/Cyclin E) [µM] | IC50 (c-Kit) [µM] | IC50 (CDK2/Cyclin A) [µM] | IC50 (mTOR/FRAP1) [µM] | Structure (SMILES) | IC50 (HaCaT) [µM] | IC50 (SK-Mel-28 cells) [µM] | selectivity index (SK-Mel-28 cells) | IC50 (Melanocyte) [µM] | DAPI (+) apoptotic cells (A375 cells [1]; A375, treated 36 hours at IC50) [%] | DAPI (+) apoptotic cells (A375 cells [1]; [8]) [%] | IC50 (A375 cells [2]) [µM] | selectivity index (A375 cells [2]) | IC50 (A431 cells [3]) [µM] | selectivity index (A431 cells [3]) | inhibition of wound closure (A375 and A431 cells [4]) | IC50 (UWBCC1 cells) [µM] | selectivity index (UWBCC1 cells) | DAPI (+) apoptotic cells (A431 cells [5]; A431, treated 36 hours at IC50) [%] | DAPI (+) apoptotic cells (A431 cells [5]; [9]) [%] | other results |
| --- | --- | --- | --- | --- | --- | --- | --- | --- | --- | --- | --- | --- | --- | --- | --- | --- | --- | --- | --- | --- |
| 1.78 | 0.12 | 2.95 | 1.42 | COc1cccc(-c2oc3cc(C)ccc3c(=O)c2O)c1 [F9, 3-Hydroxy-2-(3-methoxyphenyl)-7-methyl-4H-chromen-4-one] | 27 ± 0.3 | 17 ± 1 | 1.5 | 26 ± 1.6 | 18.2 | 7.5 | 12 ± 0.9 | 2.2 | 9.2 ± 0.7 | 2.9 | 28–72% | 9.4 ± 0.3 | 2.9 | 19.1 | 7.93 |  |
| > 100 | 0.09 | 4.77 |  | Cc1cc([N+](=O)[O-])c2oc(-c3ccc(Br)cc3)c(O)c(=O)c2c1 [F20, 2-(4-Bromophenyl)-3-hydroxy-6-methyl-8-nitro-4H-chromen-4-one] | 34 ± 0.6 | 17 ± 3 | 2.1 | 35 ± 0.23 | 20.4 | 8.2 | 6.3 ± 1 | 5.6 | 0.2 ± 0.1 | ~170 |  | 0.12 ± 0.11 |  | 27.7 | 14.6 | percentage of colonies (in words) (A375 and A431 cells [6]): significantly reduced; expression level of pro-apoptotic protein Bax (A375 and A431 cells [7]): significantly increased; level of anti-apoptotic protein Bcl-2 (A375 and A431 cells [7]): decreased; protein expression levels of cyclin A2, cyclin E2 and CDK2 (A375 and A431 cells [7]): significantly suppress; protein expression levels of phosphorylated c-Kit (A375 and A431 cells [7]): significantly suppressed; protein expression levels of cleaved caspases −3, −7, −8 and PARP (A375 and A431 cells [7]; vs untreated controls): elevated; scratched wound area closure (in words) (A375 and A431 cells [4]; dose-dependent): significantly decreased; inhibition of mTOR kinase activity (in words) (mTOR/FRAP1): did not substantively inhibit |
| 5.7 | 1.74 | 4.57 | 11.5 | O=c1c(O)c(-c2cccc(Cl)c2)oc2ccc(F)cc12 [F17, 2-(3-Chlorophenyl)-6-fluoro-3-hydroxy-4H-chromen-4-one] | 38 ± 0.8 | 25 ± 3.4 |  | 32 ± 0.72 | 17.7 | 6.9 | 13 ± 1 | 2.5 | 10 ± 2.6 | 3.8 | 28–72% | 8.1 ± 1.2 | 4.7 | 18.4 | 8.81 |  |
